Reference: ChEMBL document CHEMBL1641497, “A potent and selective indole N-type calcium channel (Ca(v)2.2) blocker for the treatment of pain” (Bioorg Med Chem Lett, 2011)
The source made the active and inactive calls. No cut-off for these calls is given here.

Experiments:
[1] = Plasma clearance in dog at 1 mg/kg, iv and 3 mg/kg, po; type: ADME, organism-based, Canis lupus familiaris
In short: (§1)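 Dog PK with 1.0 mg/kg IV and 3.0 mg/kg PO doses, based on plasma analysis. Parameters: dose-normalized AUC (μM h kg/mg), plasma clearance (mL/min/kg), T1/2 (h) and oral bioavailability (%).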

[2] = Oral bioavailability in rat at 3 mg/kg; type: ADME, organism-based; details: in vivo
In short: (§2)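 Rat PK with 1.0 mg/kg IV and 3.0 mg/kg PO doses, based on plasma analysis. Parameters: Cmax, dose-normalized AUC (μM h kg/mg), plasma clearance (mL/min/kg), Vdss (L/kg), T1/2 (h) and oral bioavailability (%).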

[3] = biological target: Cav1.2 (voltage-dependent L-type calcium channel subunit alpha-1C) (Homo sapiens, UniProt Q13936); assay: Blockade of Cav1.2 channel at 10 uM by fluorescent calcium-influx assay
Cav1.2 (voltage-dependent L-type calcium channel subunit alpha-1C), sequence (Q13936 whole entry): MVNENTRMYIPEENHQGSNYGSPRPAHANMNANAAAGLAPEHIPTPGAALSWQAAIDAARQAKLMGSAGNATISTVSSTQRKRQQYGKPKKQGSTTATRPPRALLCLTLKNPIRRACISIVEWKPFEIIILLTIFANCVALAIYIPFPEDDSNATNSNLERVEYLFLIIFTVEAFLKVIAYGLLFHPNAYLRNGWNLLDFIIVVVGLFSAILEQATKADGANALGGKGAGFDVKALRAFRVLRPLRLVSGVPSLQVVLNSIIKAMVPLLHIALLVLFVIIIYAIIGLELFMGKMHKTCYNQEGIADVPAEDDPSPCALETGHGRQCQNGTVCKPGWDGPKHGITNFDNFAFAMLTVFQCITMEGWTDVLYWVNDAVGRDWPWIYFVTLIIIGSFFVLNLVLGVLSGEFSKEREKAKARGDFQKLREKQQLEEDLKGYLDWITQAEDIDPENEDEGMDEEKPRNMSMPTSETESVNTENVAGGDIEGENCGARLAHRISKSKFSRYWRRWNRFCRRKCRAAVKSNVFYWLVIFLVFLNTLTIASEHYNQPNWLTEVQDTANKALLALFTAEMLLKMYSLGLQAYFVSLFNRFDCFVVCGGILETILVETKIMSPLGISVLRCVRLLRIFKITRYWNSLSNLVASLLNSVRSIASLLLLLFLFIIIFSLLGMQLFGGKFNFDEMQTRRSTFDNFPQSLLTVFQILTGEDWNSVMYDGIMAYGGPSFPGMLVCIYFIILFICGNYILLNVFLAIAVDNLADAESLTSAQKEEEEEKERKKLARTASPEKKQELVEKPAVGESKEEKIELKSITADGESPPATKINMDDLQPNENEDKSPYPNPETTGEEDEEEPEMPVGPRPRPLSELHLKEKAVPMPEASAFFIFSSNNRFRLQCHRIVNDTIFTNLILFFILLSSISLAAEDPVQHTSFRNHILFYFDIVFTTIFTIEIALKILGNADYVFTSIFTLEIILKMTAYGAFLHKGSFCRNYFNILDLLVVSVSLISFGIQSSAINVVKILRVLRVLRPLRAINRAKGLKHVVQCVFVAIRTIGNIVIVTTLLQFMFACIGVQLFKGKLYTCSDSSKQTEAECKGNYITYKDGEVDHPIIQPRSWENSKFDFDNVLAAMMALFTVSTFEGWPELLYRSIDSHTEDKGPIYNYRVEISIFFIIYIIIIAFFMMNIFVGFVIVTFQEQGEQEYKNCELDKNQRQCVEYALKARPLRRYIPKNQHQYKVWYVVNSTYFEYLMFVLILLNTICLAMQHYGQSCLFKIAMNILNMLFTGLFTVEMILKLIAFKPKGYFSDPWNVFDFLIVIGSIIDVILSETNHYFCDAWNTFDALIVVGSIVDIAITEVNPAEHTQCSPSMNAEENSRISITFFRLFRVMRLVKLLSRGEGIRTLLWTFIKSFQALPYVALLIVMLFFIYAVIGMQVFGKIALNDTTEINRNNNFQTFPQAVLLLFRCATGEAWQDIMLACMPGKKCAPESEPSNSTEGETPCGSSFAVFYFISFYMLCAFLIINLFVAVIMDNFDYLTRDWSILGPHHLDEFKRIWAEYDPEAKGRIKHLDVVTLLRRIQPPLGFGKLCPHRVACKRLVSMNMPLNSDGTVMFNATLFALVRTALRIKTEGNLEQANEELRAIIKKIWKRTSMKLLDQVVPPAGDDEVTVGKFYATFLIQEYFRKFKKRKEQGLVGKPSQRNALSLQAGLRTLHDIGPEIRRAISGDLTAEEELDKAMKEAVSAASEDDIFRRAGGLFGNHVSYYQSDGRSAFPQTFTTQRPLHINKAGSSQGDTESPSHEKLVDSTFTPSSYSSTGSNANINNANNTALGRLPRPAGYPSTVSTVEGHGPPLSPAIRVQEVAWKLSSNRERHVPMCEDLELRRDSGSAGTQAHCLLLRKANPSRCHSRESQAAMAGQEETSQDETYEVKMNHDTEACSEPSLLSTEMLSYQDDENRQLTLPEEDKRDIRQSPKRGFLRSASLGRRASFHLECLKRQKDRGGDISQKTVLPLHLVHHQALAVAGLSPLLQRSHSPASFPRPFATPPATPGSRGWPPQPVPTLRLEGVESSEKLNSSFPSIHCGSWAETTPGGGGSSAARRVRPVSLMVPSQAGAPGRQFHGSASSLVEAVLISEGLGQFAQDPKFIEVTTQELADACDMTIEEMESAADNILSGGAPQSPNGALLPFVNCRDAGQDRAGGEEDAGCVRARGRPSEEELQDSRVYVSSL
In short: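 Cav1.2 (L-type) channel block measured with a fluorescent calcium-influx FLIPR assay. Results are reported as % inhibition at 10 μM test concentration.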

[4] = biological target: T1, Nuclear receptor subfamily 1 group I member 2 (Homo sapiens, UniProt O75469); assay: Activity at PXR by induction assay
T1 sequence (O75469 whole entry): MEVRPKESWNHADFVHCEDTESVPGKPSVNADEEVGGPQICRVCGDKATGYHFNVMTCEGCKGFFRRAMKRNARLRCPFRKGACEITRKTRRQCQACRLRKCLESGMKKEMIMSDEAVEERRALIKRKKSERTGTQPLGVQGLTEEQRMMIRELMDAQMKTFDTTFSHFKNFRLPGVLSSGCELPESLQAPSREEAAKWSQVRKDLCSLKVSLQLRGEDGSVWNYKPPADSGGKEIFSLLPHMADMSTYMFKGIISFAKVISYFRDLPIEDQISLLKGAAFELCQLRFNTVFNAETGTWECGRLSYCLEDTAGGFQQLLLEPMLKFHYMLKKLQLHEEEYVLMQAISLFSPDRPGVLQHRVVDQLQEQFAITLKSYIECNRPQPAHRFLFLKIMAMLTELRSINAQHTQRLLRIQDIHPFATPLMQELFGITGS

[5] = Metabolic stability in human liver microsomes assessed as compound remaining after 60 mins; type: ADME, Microsome; details: read-out: Stability
In short: (§3)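 Compounds incubated with human or rat liver microsomes for 60 min. Read-out is the percent of parent compound remaining.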

[6] = Metabolic stability in rat liver microsomes assessed as compound remaining after 60 mins; type: ADME, Microsome; details: read-out: Stability; in short: as §3
Rattus norvegicus [7] = assay: Dose normalized AUC in rat at 1 mg/kg, iv and 3 mg/kg, po; type: ADME, organism-based; details: in vivo; in short: as §2
[8] = Plasma clearance in rat at 1 mg/kg, iv and 3 mg/kg, po; type: ADME, organism-based; in short: as §2
[9] = Half life in rat at 1 mg/kg, iv and 3 mg/kg, po; type: ADME, organism-based; details: in vivo; in short: as §2
Canis familiaris [10] = assay: Dose normalized AUC in dog at 1 mg/kg, iv and 3 mg/kg, po; type: ADME, organism-based, Canis lupus familiaris; details: in vivo; in short: as §1
[11] = Half life in dog at 1 mg/kg, iv and 3 mg/kg, po; type: ADME, organism-based, Canis lupus familiaris; details: in vivo; in short: as §1
[12] = Oral bioavailability in dog at 3 mg/kg; type: ADME, organism-based, Canis lupus familiaris; details: in vivo
Cytochrome P450 3A4 = Cytochrome P450 3A4 (Homo sapiens, UniProt P08684); assay: Inhibition of CYP3A4; type: ADME
Cytochrome P450 3A4, sequence (P08684 whole entry): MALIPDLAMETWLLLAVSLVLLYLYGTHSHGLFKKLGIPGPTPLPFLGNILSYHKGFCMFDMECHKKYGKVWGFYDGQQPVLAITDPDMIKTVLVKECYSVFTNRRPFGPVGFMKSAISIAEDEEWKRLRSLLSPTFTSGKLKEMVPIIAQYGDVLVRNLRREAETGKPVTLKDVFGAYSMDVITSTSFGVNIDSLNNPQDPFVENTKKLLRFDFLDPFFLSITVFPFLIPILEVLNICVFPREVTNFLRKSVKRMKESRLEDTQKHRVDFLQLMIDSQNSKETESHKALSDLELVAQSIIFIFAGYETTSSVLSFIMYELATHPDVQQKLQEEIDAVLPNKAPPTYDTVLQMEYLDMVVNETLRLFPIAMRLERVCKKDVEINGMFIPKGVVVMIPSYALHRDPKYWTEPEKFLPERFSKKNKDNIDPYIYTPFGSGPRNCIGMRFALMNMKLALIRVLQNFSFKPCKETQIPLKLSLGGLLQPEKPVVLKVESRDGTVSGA

Cytochrome P450 2D6 = Cytochrome P450 2D6 (Homo sapiens, UniProt P10635); assay: Inhibition of CYP2D6; type: ADME
Cytochrome P450 2D6, sequence (P10635 whole entry): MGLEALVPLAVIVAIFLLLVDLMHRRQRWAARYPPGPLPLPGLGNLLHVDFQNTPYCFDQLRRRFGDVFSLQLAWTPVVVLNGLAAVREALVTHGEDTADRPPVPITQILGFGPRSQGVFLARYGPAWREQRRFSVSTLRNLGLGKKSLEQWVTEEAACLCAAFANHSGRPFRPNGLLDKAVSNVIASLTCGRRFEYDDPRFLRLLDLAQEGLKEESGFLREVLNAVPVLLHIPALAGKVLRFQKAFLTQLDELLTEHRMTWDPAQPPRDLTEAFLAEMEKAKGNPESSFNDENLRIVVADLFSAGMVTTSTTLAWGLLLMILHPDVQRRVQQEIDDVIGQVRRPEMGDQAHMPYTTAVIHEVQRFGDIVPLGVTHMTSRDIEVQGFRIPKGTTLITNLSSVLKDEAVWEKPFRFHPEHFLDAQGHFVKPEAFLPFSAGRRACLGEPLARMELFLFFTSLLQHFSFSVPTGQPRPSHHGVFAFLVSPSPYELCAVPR

Cytochrome P450 2C9 = Cytochrome P450 2C9 (Homo sapiens, UniProt P11712); assay: Inhibition of CYP2C9; type: ADME
Cytochrome P450 2C9, sequence (P11712 whole entry): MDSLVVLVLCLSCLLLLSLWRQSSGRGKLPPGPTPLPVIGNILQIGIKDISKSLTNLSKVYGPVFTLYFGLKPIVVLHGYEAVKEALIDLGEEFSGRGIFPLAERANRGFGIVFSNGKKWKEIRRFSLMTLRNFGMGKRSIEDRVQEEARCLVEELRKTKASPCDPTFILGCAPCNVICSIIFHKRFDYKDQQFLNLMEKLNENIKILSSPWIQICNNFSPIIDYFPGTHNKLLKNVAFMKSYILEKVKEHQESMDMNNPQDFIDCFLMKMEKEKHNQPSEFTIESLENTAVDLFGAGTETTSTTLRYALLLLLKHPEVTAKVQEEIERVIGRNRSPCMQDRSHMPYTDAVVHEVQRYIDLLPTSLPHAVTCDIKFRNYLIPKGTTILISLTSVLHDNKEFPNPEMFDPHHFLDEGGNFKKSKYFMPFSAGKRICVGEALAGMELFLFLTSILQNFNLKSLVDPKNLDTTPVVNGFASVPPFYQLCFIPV

Rattus norvegicus [13] = assay: Antinociceptive activity in rat assessed as reversal of complete Freund's adjuvant-induced pain at 3 mg/kg, po after 1 hr; type: functional
In short: (§4)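 Rat CFA-induced inflammatory pain model, oral dosing. Mechanical allodynia assessed by paw pressure and expressed as % reversal. Plasma and brain drug levels measured at 3 h post-dose.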

Rattus norvegicus [14] = assay: Antinociceptive activity in rat assessed as reversal of complete Freund's adjuvant-induced pain at 3 mg/kg, po after 3 hrs; type: functional; in short: as §4
Rattus norvegicus [15] = assay: Antinociceptive activity in rat assessed as reversal of complete Freund's adjuvant-induced pain at 3 mg/kg, po after 8 hrs; type: functional; in short: as §4
Rattus norvegicus [16] = assay: Antinociceptive activity in rat assessed as reversal of complete Freund's adjuvant-induced pain at 10 mg/kg, po after 1 hr; type: functional; in short: as §4
Rattus norvegicus [17] = assay: Antinociceptive activity in rat assessed as reversal of complete Freund's adjuvant-induced pain at 10 mg/kg, po after 3 hrs; type: functional; in short: as §4
Rattus norvegicus [18] = assay: Antinociceptive activity in rat assessed as reversal of complete Freund's adjuvant-induced pain at 10 mg/kg, po after 8 hrs; type: functional; in short: as §4
Rattus norvegicus [19] = assay: Antinociceptive activity in rat assessed as reversal of complete Freund's adjuvant-induced pain at 30 mg/kg, po after 1 hr; type: functional; in short: as §4
Rattus norvegicus [20] = assay: Antinociceptive activity in rat assessed as reversal of complete Freund's adjuvant-induced pain at 30 mg/kg, po after 3 hrs; type: functional; in short: as §4
Rattus norvegicus [21] = assay: Antinociceptive activity in rat assessed as reversal of complete Freund's adjuvant-induced pain at 30 mg/kg, po after 8 hrs; type: functional; in short: as §4
Rattus norvegicus [22] = assay: Antiallodynic activity in rat spinal nerve ligation model of neuropathic pain assessed as reversal of mechanical allodynia at 10 mg/kg, po after 1 hr; type: functional
In short: (§5)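 Rat spinal nerve ligation neuropathic pain model, oral dosing. Read-out is % reversal of mechanical allodynia. Plasma and brain drug levels measured at 1 h. An efficacious (EC50) plasma exposure was derived.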

Rattus norvegicus [23] = assay: Antiallodynic activity in rat spinal nerve ligation model of neuropathic pain assessed as reversal of mechanical allodynia at 10 mg/kg, po after 3 hrs; type: functional; in short: as §5
Rattus norvegicus [24] = assay: Antiallodynic activity in rat spinal nerve ligation model of neuropathic pain assessed as reversal of mechanical allodynia at 10 mg/kg, po after 8 hrs; type: functional; in short: as §5
Rattus norvegicus [25] = assay: Antiallodynic activity in rat spinal nerve ligation model of neuropathic pain assessed as reversal of mechanical allodynia at 30 mg/kg, po after 1 hr; type: functional; in short: as §5
Rattus norvegicus [26] = assay: Antiallodynic activity in rat spinal nerve ligation model of neuropathic pain assessed as reversal of mechanical allodynia at 30 mg/kg, po after 3 hrs; type: functional; in short: as §5
Rattus norvegicus [27] = assay: Antiallodynic activity in rat spinal nerve ligation model of neuropathic pain assessed as reversal of mechanical allodynia at 30 mg/kg, po after 8 hrs; type: functional; in short: as §5
[28] = Volume of distribution at steady state in rat at 1 mg/kg, iv and 3 mg/kg, po; type: ADME, organism-based; details: in vivo, read-out: Vdss; in short: as §2
[29] = Cmax in rat at 1 mg/kg, iv and 3 mg/kg, po; type: ADME, organism-based; details: in vivo; in short: as §2
[30] = Plasma concentration in rat at 30 mg/kg, po after 3 hrs; type: ADME, organism-based; design: dose 30 mg/kg, route oral; details: read-out: Activity; in short: as §4
[31] = Drug level in rat brain at 30 mg/kg, po after 3 hrs; type: ADME, organism-based; design: dose 30 mg/kg, route oral; details: read-out: Activity; in short: as §4
[32] = Plasma concentration in rat spinal nerve ligation model at 30 mg/kg, po after 1 hrs; type: ADME, organism-based; design: dose 30 mg/kg, route oral; details: read-out: Activity; in short: as §5
[33] = Drug level in spinal nerve ligation model rat brain at 30 mg/kg, po after 1 hrs; type: ADME, organism-based; design: dose 30 mg/kg, route oral; details: read-out: Activity; in short: as §5
Rattus norvegicus [34] = species: Rattus norvegicus; assay: Neurotoxicity in rat assessed as impairment of motor coordination at 8 uM plasma concentration by rotarod test; type: toxicity, organism-based; details: in vivo
In short: (§6)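 Rat Rotarod motor coordination test after IV doses of 3 and 10 mg/kg. Plasma and brain drug concentrations determined alongside coordination impairment.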

Rattus norvegicus [35] = species: Rattus norvegicus; assay: Neurotoxicity in rat assessed as impairment of motor coordination at 6 uM brain concentration by rotarod test; type: toxicity, organism-based; details: in vivo; in short: as §6
Plasma = assay: Plasma concentration in rat at 3 mg/kg, iv; type: ADME, organism-based; design: dose 3 mg/kg, route intravenous; details: in vivo, read-out: Drug uptake; in short: as §6
Brain = assay: Drug level in rat brain at 3 mg/kg, iv; type: ADME, organism-based; design: dose 3 mg/kg, route intravenous; details: in vivo, read-out: Drug uptake; in short: as §6
Rattus norvegicus [36] = species: Rattus norvegicus; assay: Neurotoxicity in rat assessed as impairment of motor coordination at 1.9 uM plasma concentration by rotarod test; type: toxicity, organism-based; details: in vivo; in short: as §6
Rattus norvegicus [37] = species: Rattus norvegicus; assay: Neurotoxicity in rat assessed as impairment of motor coordination at 1.4 uM brain concentration by rotarod test; type: toxicity, organism-based; details: in vivo; in short: as §6
Rattus norvegicus [38] = species: Rattus norvegicus; assay: Antiallodynic activity in rat spinal nerve ligation model of neuropathic pain assessed as reversal of mechanical allodynia at 0.44 uM plasma concentration; type: functional, organism-based; in short: as §5
Canis familiaris [39] = species: Canis familiaris; assay: Cardiotoxicity in dog assessed as reduction in mean arterial pressure at >2 uM plasma concentration; type: toxicity, organism-based, Canis lupus familiaris
In short: (§7)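 Barbiturate-anesthetized, ventilated dogs given rising IV doses of 1, 3 and 10 mg/kg. Mean arterial pressure and heart rate recorded against plasma drug concentration.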

Canis familiaris [40] = species: Canis familiaris; assay: Cardiotoxicity in dog assessed as reduction in heart rate at maximal plasma exposure; type: toxicity, organism-based, Canis lupus familiaris; design: scale not given: the % may be the effect or the level left; in short: as §7

CC(C)(C)NC(=O)Cn1c(-c2ccc(OC(F)(F)F)cc2)cc2cc(C(C)(C)C(=O)NC(C)(C)C)ccc21
clearance [1]: 5.6 mL/min/kg
bioavailability [2]: 68%
inhibition at 10 µM [3]: 85%
EC50 [4]: > 30 µM
remaining at 1 h [5]: 20%
remaining at 1 h [6]: 20%
AUC (Rattus norvegicus [7]): 0.34 µM·kg·h/mg
clearance [8]: 64 mL/min/kg
half-life [9]: 1.4 h
AUC (Canis familiaris [10]): 1.02 µM·kg·h/mg
half-life [11]: 4.6 h
bioavailability [12]: 18%
IC50 (Cytochrome P450 3A4): > 10 µM
IC50 (Cytochrome P450 2D6): > 10 µM
IC50 (Cytochrome P450 2C9): > 10 µM
Activity (Rattus norvegicus [13]): 36%
Activity (Rattus norvegicus [14]): 37%
Activity (Rattus norvegicus [15]): 17%
Activity (Rattus norvegicus [16]): 57%
Activity (Rattus norvegicus [17]): 52%
Activity (Rattus norvegicus [18]): 22%
Activity (Rattus norvegicus [19]): 66%
Activity (Rattus norvegicus [20]): 68%
Activity (Rattus norvegicus [21]): 32%
Activity (Rattus norvegicus [22]): 45%
Activity (Rattus norvegicus [23]): 47%
Activity (Rattus norvegicus [24]): 14%
Activity (Rattus norvegicus [25]): 68%
Activity (Rattus norvegicus [26]): 50%
Activity (Rattus norvegicus [27]): 27%
Vd [28]: 5.1 L/kg
Cmax [29]: 290 nM
concentration at 3 h [30]: 750 nM
concentration at 3 h [31]: 170 nM
concentration at 1 h [32]: 410 nM
concentration at 1 h [33]: 260 nM
Activity (Rattus norvegicus [34]): Toxic
Activity (Rattus norvegicus [35]): Toxic
concentration (Plasma): 1900 nM
concentration (Brain): 1400 nM
Activity (Rattus norvegicus [36]): Non-toxic
Activity (Rattus norvegicus [37]): Non-toxic
Activity (Rattus norvegicus [38]): Active
Activity (Canis familiaris [39]): Toxic
Activity (Canis familiaris [40]): 32%
